Measurements of several laboratories.
Each line is one published result; the experiments were not run side by side.
Observed: cell growth or viability

Compound | cell line | test | conditions | quantity | result
O=C(O)c1ccc(CN2CCC(CN[C@@H]3C[C@H]3c3ccccc3)CC2)cc1 | NCI-H510A | resazurin | 10 days | EC50 | 109 nM
COc1ccc(-c2ccc(-c3ccc(C(=N)N)nc3)s2)cc1Cl | NCI/ADR-RES | SRB | – | GI50 | 2010 nM
Cn1nnc2c(C(N)=O)ncn2c1=O | HGC-27 | – | – | EC50 | 176000 nM
Cc1cc(C)n(C(=S)[S][Au][PH](CCCCCC[PH]([Au][S]C(=S)n2nc(C)cc2C)(c2ccccc2)c2ccccc2)(c2ccccc2)c2ccccc2)n1 | NCI/ADR-RES | SRB | – | GI50 | 1300 nM
CC1=C(O)C(=O)C=C2C1=CC=C1[C@@]2(C)CC[C@@]2(C)[C@@H]3C[C@](C)(C(=O)OCCCBr)CC[C@]3(C)CC[C@]12C | MGC-803 | MTT | 48 h | IC50 | 400 nM
COc1cccc(Oc2ccccc2NC(=O)CNC(=O)c2cccc3ccccc23)c1 | NCI/ADR-RES | SRB | 48 h | GI50 | 240 nM
C=CC(=O)N1CCN(c2cc(-c3noc([C@@]4(C)CCCc5sc(N)c(C#N)c54)n3)nc(N3CCN(C)C[C@@H]3C)c2)CC1 | GP2d | – | 5 days | EC50 | 4500 nM
S=C([S][Au-][P+](CCCCCC[P+]([Au-][S]C(=S)n1cccn1)(c1ccccc1)c1ccccc1)(c1ccccc1)c1ccccc1)n1cccn1 | NCI/ADR-RES | SRB | – | GI50 | 3990 nM
COc1ccc(-c2ccc(-c3ccc(C(=N)N)nc3)s2)cc1 | NCI/ADR-RES | SRB | – | GI50 | 1940 nM
C=CC(=O)N1CCN(c2nc(=O)n(-c3c(C)ccnc3C(C)C)c3nc(-c4c(O)cccc4F)c(F)cc23)[C@@H](C)C1 | GP2d | – | 5 days | EC50 | > 10000 nM
CN1CCN(C(=O)[C@H](CCCN[C@@H]2C[C@H]2c2ccc(F)cc2)NC(=O)c2ccc(-n3ccnn3)cc2)CC1 | NCI-H510A | resazurin | 10 days | EC50 | 10.5 nM
